ChEMBL document CHEMBL1143681, “Bifunctional [2',6'-dimethyl-L-tyrosine1]endomorphin-2 analogues substituted at position 3 with alkylated phenylalanine derivatives yield potent mixed mu-agonist/delta-antagonist and dual mu-agonist/delta-agonist opioid ligands” (J Med Chem, 2007)
Where a SMILES comes first, the peptide text is derived from it. [ ]: non-standard residue; d: D form. Dmt = Cc1cc(O)cc(C)c1C[C@H](N)C(=O)O

Assays:
Mu-type opioid receptor [1] = molecular target: Mu-type opioid receptor (Cavia porcellus, UniProt P97266); test: Agonist activity at mu opioid receptor in Hartley guinea pig ileum assessed as inhibition of electrically-stimulated muscle contraction; assay type: functional, tissue-based
Summary of the method: (§1)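 Isolated tissue: myenteric plexus longitudinal muscle strips (2–3 cm) from small intestine of male Hartley guinea pigs (μ), or single mouse vas deferens (δ), in organ baths with balanced salt solution, pH 7.5. Inhibition of electrically evoked contraction; IC50 (nM) from dose-response curves, mean ± SE of five to six separate assays.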

Mu-type opioid receptor [2] = molecular target: Mu-type opioid receptor (Rattus norvegicus, UniProt P33535); test: Displacement of [3H]DAMGO from mu opioid receptor in Sprague-Dawley rat brain P2 synaptosome membrane; assay type: tissue-based
Summary of the method: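 Competition binding at equilibrium (2.5 h, 22 °C) on Sprague-Dawley rat (150–160 g) brain P2 synaptosomes, preincubated 60 min at 22 °C to remove endogenous opioids. Radioligands: 3.5 nM [3H]DAMGO (μ) or 1.9 nM [3H]deltorphin-II (δ); nonspecific with 2 µM unlabeled peptide. GF/C filtration; duplicates, 5–8 doses, several preparations. Ki by Cheng-Prusoff (Kd 3.5 nM DAMGO, 1.4 nM deltorphin-II).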

[3] = molecular target: Opioid receptors; mu & delta (Rattus norvegicus) (UniProt P33533+P33535); test: Selectivity for mu opioid receptor over delta opiod receptor in Sprague-Dawley rat brain P2 synaptosome membrane; assay type: tissue-based
[4] = molecular target: T1, Delta-type opioid receptor (Mus musculus, UniProt P32300); test: Agonist activity at delta opioid receptor in mouse vas deferens assessed as inhibition of electrically-stimulated muscle contraction; assay type: functional, tissue-based; summary of the method: as §1
[5] = molecular target: Delta-type opioid receptor (Rattus norvegicus, UniProt P33533); test: Displacement of [3H]deltorphin 2 from delta opioid receptor in Sprague-Dawley rat brain P2 synaptosome membrane; assay type: tissue-based
[6] = molecular target: Kappa-type opioid receptor (Cavia porcellus, UniProt P41144); test: Displacement of [3H]U-69593 from kappa opioid receptor in Hartley guinea pig cerebellum P2 synaptosome membrane; assay type: tissue-based
[7] = molecular target: T1, Delta-type opioid receptor; test: Antagonist activity at delta opioid receptor in mouse vas deferens assessed as inhibition of deltorphin 2-induced response; assay type: functional, tissue-based; settings: read-out: pA2 (converted)
Summary of the method: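 Single mouse vas deferens in organ bath, pH 7.5 buffer; δ antagonism measured against deltorphin II-induced inhibition of electrically evoked contraction. pA2 from Schild plot: negative log molar concentration needed to double deltorphin II concentration for the original response.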

[8] = molecular target: Delta-type opioid receptor (Mus musculus) (UniProt P32300); test: Agonist activity at delta opioid receptor in mouse vas deferens assessed as inhibition of electrically-stimulated muscle contraction at 10000 nM; assay type: functional, tissue-based; set-up: scale not given: the % may be the effect or the level left
Summary of the method: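 Mouse vas deferens in organ bath, physiological buffer pH 7.5; maximal inhibition of electrically evoked contraction recorded at 10,000 nM.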

Sequence of Kappa-type opioid receptor (P41144 whole entry): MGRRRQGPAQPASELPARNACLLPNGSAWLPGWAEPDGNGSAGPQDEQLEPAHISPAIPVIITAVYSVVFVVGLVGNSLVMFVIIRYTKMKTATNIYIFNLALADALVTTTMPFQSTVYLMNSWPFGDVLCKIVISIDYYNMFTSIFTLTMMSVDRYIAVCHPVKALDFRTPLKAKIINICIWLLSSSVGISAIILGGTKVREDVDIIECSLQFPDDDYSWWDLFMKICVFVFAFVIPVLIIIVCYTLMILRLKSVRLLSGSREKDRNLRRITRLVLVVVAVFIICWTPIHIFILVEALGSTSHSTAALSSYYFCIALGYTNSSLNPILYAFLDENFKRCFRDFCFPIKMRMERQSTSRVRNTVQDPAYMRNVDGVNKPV
Sequence of Delta-type opioid receptor (Mus musculus) (P32300 whole entry): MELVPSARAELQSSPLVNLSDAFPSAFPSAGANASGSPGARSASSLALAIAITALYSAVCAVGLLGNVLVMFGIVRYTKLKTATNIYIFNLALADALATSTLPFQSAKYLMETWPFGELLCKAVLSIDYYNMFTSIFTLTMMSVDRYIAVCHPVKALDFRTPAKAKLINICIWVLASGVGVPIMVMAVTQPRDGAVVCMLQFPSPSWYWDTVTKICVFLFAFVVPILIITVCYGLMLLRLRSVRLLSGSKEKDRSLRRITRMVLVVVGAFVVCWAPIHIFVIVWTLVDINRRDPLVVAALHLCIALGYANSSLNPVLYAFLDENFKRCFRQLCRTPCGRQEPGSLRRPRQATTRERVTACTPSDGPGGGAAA
T1 sequence (P32300 whole entry): as above
Sequence of Opioid receptors; mu & delta (Rattus norvegicus) (P33533 whole entry, looked up): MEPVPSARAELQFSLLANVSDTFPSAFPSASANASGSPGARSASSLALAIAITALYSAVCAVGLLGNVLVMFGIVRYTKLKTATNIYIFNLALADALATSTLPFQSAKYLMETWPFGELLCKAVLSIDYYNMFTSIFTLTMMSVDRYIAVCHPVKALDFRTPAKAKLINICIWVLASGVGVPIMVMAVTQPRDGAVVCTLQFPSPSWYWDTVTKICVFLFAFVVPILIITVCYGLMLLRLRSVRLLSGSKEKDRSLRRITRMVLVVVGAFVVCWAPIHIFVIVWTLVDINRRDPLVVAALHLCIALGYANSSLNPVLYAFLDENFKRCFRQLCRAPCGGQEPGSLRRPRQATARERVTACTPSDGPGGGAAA
Sequence of Opioid receptors; mu & delta (Rattus norvegicus) (P33535 whole entry, looked up): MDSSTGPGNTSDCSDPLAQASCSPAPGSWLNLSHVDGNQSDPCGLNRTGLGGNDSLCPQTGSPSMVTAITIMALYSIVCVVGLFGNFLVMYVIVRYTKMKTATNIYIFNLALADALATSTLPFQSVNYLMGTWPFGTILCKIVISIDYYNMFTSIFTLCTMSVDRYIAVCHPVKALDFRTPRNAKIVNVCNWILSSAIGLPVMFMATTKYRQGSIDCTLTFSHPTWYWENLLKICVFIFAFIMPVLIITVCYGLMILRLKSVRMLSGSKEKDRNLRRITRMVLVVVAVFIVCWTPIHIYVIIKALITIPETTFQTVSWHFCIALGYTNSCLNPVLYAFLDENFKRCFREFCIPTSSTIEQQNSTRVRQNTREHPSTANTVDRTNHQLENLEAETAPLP
Sequence of Delta-type opioid receptor (Rattus norvegicus, UniProt P33533) (P33533 whole entry): as the sequence (P33533 whole entry, looked up) above
Sequence of Mu-type opioid receptor (Cavia porcellus, UniProt P97266) (P97266 whole entry): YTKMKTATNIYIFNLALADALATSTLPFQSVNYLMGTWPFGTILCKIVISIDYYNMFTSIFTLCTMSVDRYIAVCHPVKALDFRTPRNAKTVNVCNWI
Sequence of Mu-type opioid receptor (Rattus norvegicus, UniProt P33535) (P33535 whole entry): as the sequence (P33535 whole entry, looked up) above

Row | SMILES | IC50 (Mu-type opioid receptor [1]) [nM] | Ki (Mu-type opioid receptor [2]) [nM] | Ratio Ki [3] | IC50 [4] [nM] | Ki [5] [nM] | Ki [6] [nM] | Kb [7] [nM] | Activity [8] [%]
1 | Cc1ccccc1C[C@H](NC(=O)[C@@H]1CCCN1C(=O)[C@@H](N)Cc1ccc(O)cc1)C(=O)N[C@@H](Cc1ccccc1)C(N)=O | 1.33 | 0.22 | 7880 | 15.7 | 1740 | – | – | –
2 | Cc1cccc(C(C)C)c1C[C@H](NC(=O)[C@@H]1CCCN1C(=O)[C@@H](N)Cc1ccc(O)cc1)C(=O)N[C@@H](Cc1ccccc1)C(N)=O | 2.74 | 0.45 | 1220 | – | 543 | – | – | –
3 | Cc1cc(O)cc(C)c1C[C@H](NC(=O)[C@@H]1CCCN1C(=O)[C@@H](N)Cc1ccc(O)cc1)C(=O)N[C@@H](Cc1ccccc1)C(N)=O (H-YP[Dmt]F-NH2) | 541 | 2.63 | – | 978 | 3020 | – | – | –
4 | Cc1cc(O)ccc1C[C@H](NC(=O)[C@@H]1CCCN1C(=O)[C@@H](N)Cc1ccc(O)cc1)C(=O)N[C@@H](Cc1ccccc1)C(N)=O | – | – | 1150 | – | – | – | – | –
5 | Cc1cc(O)cc(C)c1C[C@H](N)C(=O)N1CCC[C@H]1C(=O)N[C@@H](Cc1c(C)cccc1C(C)C)C(=O)N[C@@H](Cc1ccccc1)C(N)=O | 0.2 | 0.32 | 14 | 5.56 | 4.61 | 205 | – | –
6 | CCc1cccc(C)c1C[C@H](NC(=O)[C@@H]1CCCN1C(=O)[C@@H](N)Cc1c(C)cc(O)cc1C)C(=O)N[C@@H](Cc1ccccc1)C(N)=O | 0.17 | 0.21 | 14 | 0.51 | 3.03 | 278 | – | –
7 | Cc1cc(C)c(C[C@H](NC(=O)[C@@H]2CCCN2C(=O)[C@@H](N)Cc2c(C)cc(O)cc2C)C(=O)N[C@@H](Cc2ccccc2)C(N)=O)c(C)c1 | 0.21 | 0.18 | 10 | > 10000 | 1.83 | 172 | 0.891 | > 22.2
8 | Cc1cc(O)ccc1C[C@H](NC(=O)[C@@H]1CCCN1C(=O)[C@@H](N)Cc1c(C)cc(O)cc1C)C(=O)N[C@@H](Cc1ccccc1)C(N)=O | – | – | 878 | – | – | – | – | < 1
9 | Cc1cc(O)cc(C)c1C[C@H](NC(=O)[C@@H]1CCCN1C(=O)[C@@H](N)Cc1c(C)cc(O)cc1C)C(=O)N[C@@H](Cc1ccccc1)C(N)=O (H-[Dmt]P[Dmt]F-NH2) | 1.94 | 0.092 | – | > 10000 | 80.8 | 998 | 87.1 | –
10 | Cc1cccc(C)c1C[C@H](NC(=O)[C@@H]1CCCN1C(=O)[C@@H](N)Cc1c(C)cc(O)cc1C)C(=O)N[C@@H](Cc1ccccc1)C(N)=O | 0.12 | 0.069 | 33 | – | 2.27 | 94.2 | 7.08 | –
11 | Cc1cc(O)cc(C)c1C[C@H](N)C(=O)N1CCC[C@H]1C(=O)N[C@@H](Cc1ccccc1)C(=O)N[C@@H](Cc1ccccc1)C(N)=O | 0.26 | 0.26 | 382 | 0.59 | 99.2 | 489 | – | –
12 | Cc1ccccc1C[C@H](NC(=O)[C@@H]1CCCN1C(=O)[C@@H](N)Cc1c(C)cc(O)cc1C)C(=O)N[C@@H](Cc1ccccc1)C(N)=O | 0.16 | 0.18 | 26 | > 10000 | 4.61 | 176 | 257 | 0
13 | Cc1cc(C)c(C[C@H](NC(=O)[C@@H]2CCCN2C(=O)[C@@H](N)Cc2ccc(O)cc2)C(=O)N[C@@H](Cc2ccccc2)C(N)=O)c(C)c1 | 1.9 | 0.44 | 3090 | > 10000 | 1360 | – | – | > 36.2
14 | Cc1cc(C)cc(C[C@H](NC(=O)[C@@H]2CCCN2C(=O)[C@@H](N)Cc2c(C)cc(O)cc2C)C(=O)N[C@@H](Cc2ccccc2)C(N)=O)c1 | 14.4 | 0.11 | 105 | > 10000 | 11.6 | 830 | 170 | > 7.1
15 | Cc1cc(C)cc(C[C@H](NC(=O)[C@@H]2CCCN2C(=O)[C@@H](N)Cc2ccc(O)cc2)C(=O)N[C@@H](Cc2ccccc2)C(N)=O)c1 | 389 | 6.19 | 558 | > 10000 | 3450 | – | – | > 8
16 | CCc1cccc(C)c1C[C@H](NC(=O)[C@@H]1CCCN1C(=O)[C@@H](N)Cc1ccc(O)cc1)C(=O)N[C@@H](Cc1ccccc1)C(N)=O | 2.35 | 0.46 | 1070 | 277 | 491 | – | – | –
17 | Cc1cccc(C)c1C[C@H](NC(=O)[C@@H]1CCCN1C(=O)[C@@H](N)Cc1ccc(O)cc1)C(=O)N[C@@H](Cc1ccccc1)C(N)=O | 0.38 | 0.044 | 32700 | 1.39 | 1440 | > 4000 | – | –
